Assay results as given in PubChem BioAssay.
The source made the active and inactive calls.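 The calls were made as follows, unless noted: active = viability at or under a set limit in both replicates, limit being median viability minus 3 SD (cut at about 48% in these data, passing the limit was not always enough); inconclusive = at or under the limit in just one replicate; inactive = at or above the limit in both replicates.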

Experiments:
[1] = reduced viability of SK-BR-3 breast cancer cells – cell-based, 24 h, human, pilot screen (AID 572;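 active = viability at or below 10% of carrier control in both of two separate runs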;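 also: compound exposure lasted between 18 and 24 h rather than exactly 24 h; 100% = carrier-treated control wells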); conditions: SK-BR-3 viability, CellTiter-Glo luminescence, at 10 µM, stronger effect = lower value
[2] = HUVEC growth inhibition – cell-based, human, primary screen (AID 575;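 active = viability at or below 30% in both replicate assays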;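 also: 100% = median of untreated cell wells with 0.1% DMSO on each plate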); conditions: HUVEC proliferation, CellTiter-Glo luminescence, 72 h; at 10 µM; stronger effect = lower value
Outline: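 Assay system: primary human umbilical vein endothelial cells / Buffer or medium: endothelial basal medium with 2% FBS plus growth supplements / Compound dosing: one dose, 10 µM final, 0.1% DMSO / Timing: 72 h treatment at 37 °C / Signal: CTG luminescence / Benchmarks: 32 DMSO-only cell-control wells (high), 32 MePR drug-control wells (low) per plate / Plate: collagen-coated 384-well format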

[3] = H69AR cell proliferation blockers – human, duplicate replicates, primary screen (AID 580); conditions: H69AR lung tumor cells viability, ATP luminescence, 72 h; at 10 µM; stronger effect = lower value;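 also: 100% = mean luminescence of untreated wells and 0% = no signal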
[4] = MRP1 drug-resistance reversers in H69AR cells – cell-based, doxorubicin co-treatment, pilot screen (AID 601;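 active = viability loss from added drug above about 55%, and viability with drug at most 40%, in both replicates, limit read from the data, passing the limit was not always enough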); conditions: CellTiter-Glo, 72 h, at 10 µM; for differential viability (reversal): stronger effect = higher value
[5] = yeast transport mutant growth inhibition pilot in 384-well plates, post-Golgi transport modulator project (AID 636; in the data active = inhibition above about 31%); conditions: absorbance 615 nm, about 18 h, stronger effect = higher value
[6] = growth suppression of yeast trafficking mutant, preliminary HTS, modulators of trafficking downstream of Golgi apparatus project, 1536-format plate, OD 615 nm (AID 637; in the data active = inhibition above about 30%); conditions: yeast transport mutant growth, absorbance 615 nm, 18 h; stronger effect = higher value
[7] = H69AR cells + 2 uM doxorubicin, measured here: viability with 2 uM doxorubicin, stronger effect = lower value
[8] = H69AR cells, compound alone cytotoxicity

SMILES	viability [1]	viability [2]	viability [3]	differential viability (reversal) ([4]; H69AR cells + 2 uM doxorubicin)	viability [4, 7]	viability [4, 8]	inhibition [5]	inhibition [6]
CCOCCCN(Cc1cc2cc(C)cc(C)c2[nH]c1=O)C(=O)N(CC)CC	58% (inactive)	116% (inactive)	82% (inactive)	-2.52% (inactive)	84.5%	82%	0.93% (inactive)	10% (inactive)
CCC1(C)Cc2c(sc3nc(SCC(=O)O)[nH]c(=O)c23)CO1 (configuration not stated)	111% (inactive)	107% (inactive)	94.1% (inactive)	14.5% (inactive)	79.6%	94.1%	-1.6% (inactive)	-10% (inactive)
C/C(=C\c1ccco1)C1C(C#N)=C(N)OC2=C1C(=O)CC(C)(C)C2 (configuration not stated)	110% (inactive)	108% (inactive)	80.1% (inactive)	-9.17% (inactive)	89.2%	80.1%	-7.43% (inactive)	1.09% (inactive)
CN(Cc1ccccc1)C(=O)c1ccccc1NC(=O)c1ccco1	94% (inactive)	104% (inactive)	101% (inactive)	13.5% (inactive)	87.1%	101%	-1.76% (inactive)	-2.55% (inactive)
COc1ccc(-c2[nH]nc3c2C(c2ccncc2)C(C#N)=C(N)O3)cc1 (configuration not stated)	71% (inactive)	122% (inactive)	92.2% (inactive)	2.15% (inactive)	90%	92.2%	-5.81% (inactive)	-0.18% (inactive)
CC(C)NCC(O)COc1cccc2[nH]ccc12 (configuration not stated)	111% (inactive)	78.3% (inactive)	99.2% (inactive)	-1.55% (inactive)	101%	99.2%	-3.25% (inactive)	-3.17% (inactive)
O=C(Nc1ccc(N2CCCC2)cc1)c1cccc(F)c1	134% (inactive)	51.7% (inactive)	25.8% (active)	-24.6% (inactive)	50.3%	25.8%	-0.78% (inactive)	-0.82% (inactive)
CN(Cc1ccc(-n2cccn2)cc1)C(=O)c1cnn2c1NC(c1ccco1)CC2C(F)(F)F (configuration not stated)	74% (inactive)	82.3% (inactive)	78.4% (inactive)	-7.45% (inactive)	85.8%	78.4%	2.88% (inactive)	-0.36% (inactive)
O=C(O)C1CCCCC1C(=O)Nc1ccccn1 (configuration not stated)	115% (inactive)	93.9% (inactive)	108% (inactive)	8.84% (inactive)	99.4%	108%	-4.52% (inactive)	-4.73% (inactive)
CCOc1ccc(NC(=O)COC(=O)Cn2cnnn2)cc1OCC	86% (inactive)	106% (inactive)	107% (inactive)	-0.92% (inactive)	108%	107%	1.23% (inactive)	-0.36% (inactive)
O=P(CCNCc1ccco1)(c1ccccc1)c1ccccc1	110% (inactive)	97.8% (inactive)	97.4% (inactive)	2.59% (inactive)	94.8%	97.4%	-5.6% (inactive)	-4.18% (inactive)
Cc1cc(NCC2CCCO2)n2c(nc3ccccc32)c1C#N (configuration not stated)	79% (inactive)	81.2% (inactive)	71% (inactive)	38.9% (inactive)	32.1%	71%	-6.44% (inactive)	1.61% (inactive)
CCc1noc(C)c1C(=O)NCCc1ccc(OC)c(OC)c1	87% (inactive)	104% (inactive)	104% (inactive)	16.7% (inactive)	87%	104%	-8.49% (inactive)	2.58% (inactive)
CSC1=C(C#N)C(C)CC(=O)N1 (configuration not stated)	91% (inactive)	107% (inactive)	115% (inactive)	9.97% (inactive)	105%	115%	-7.81% (inactive)	2.18% (inactive)
